Data from ChEMBL document CHEMBL1133746 (J Med Chem, 2000).
*1 amine or outer side, *2 acyl side, *3 side chain or, on linkers, in order; H or OH if unused. Where a SMILES comes first, the peptide text is derived from it. [ ]: non-standard residue; d: D form. The star is where a group is joined. X2 = O=C(O)CN1C(=O)[C@H](N*)CSc2ccccc21; X1 = O=C([C@@H]1CC(O)CN1[*:1])[*:2]; Igl = N[C@H](C(=O)O)C1Cc2ccccc2C1; Hyp = O=C(O)[C@@H]1C[C@@H](O)CN1; 2Thi = N[C@@H](Cc1cccs1)C(=O)O

Tests used:
[1] = organism: Homo sapiens; experiment: Inhibition of contraction of human umbilical vein (HUV) induced by different concentrations of bradykinin was determined; format: functional; conditions: for Kb: read-out: pA2 (converted)
Outline: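 Human umbilical vein rings (3–4 mm) were mounted in Krebs organ baths at 37 °C with 95% O2/5% CO2. Captopril (10 µM), DL-thiorphan (1 µM), mepyramine (1 µM), atropine (1 µM), indomethacin (3 µM), NG-nitro-L-arginine (30 µM) and nifedipine (0.1 µM) were added. […] Means are of at least 3 experiments.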

[2] = organism: Homo sapiens; experiment: Ability to inhibit contraction of human umbilical vein (HUV) induced by [des-Arg10]-Kallidin was determined.; format: functional; conditions: read-out: pA2 (converted)
Outline: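 Human umbilical vein rings (3–4 mm) were kept overnight at 37 °C in Krebs with penicillin/streptomycin under 95% O2/5% CO2 to induce B1. They were then set in organ baths at 37 °C with captopril, thiorphan, mepyramine, atropine, indomethacin, NG-nitro-L-arginine and nifedipine added. [des-Arg10]-kallidin concentration-response curves were run 30 min later, with antagonist or vehicle added 15 min before. Means are of at least 3 experiments.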

[3] = target: T1, B2 bradykinin receptor (Homo sapiens, UniProt P30411); experiment: Ability to bind to human cloned B2 receptor in competition binding experiments with [3H]- bradykinin
T1 sequence (P30411 whole entry): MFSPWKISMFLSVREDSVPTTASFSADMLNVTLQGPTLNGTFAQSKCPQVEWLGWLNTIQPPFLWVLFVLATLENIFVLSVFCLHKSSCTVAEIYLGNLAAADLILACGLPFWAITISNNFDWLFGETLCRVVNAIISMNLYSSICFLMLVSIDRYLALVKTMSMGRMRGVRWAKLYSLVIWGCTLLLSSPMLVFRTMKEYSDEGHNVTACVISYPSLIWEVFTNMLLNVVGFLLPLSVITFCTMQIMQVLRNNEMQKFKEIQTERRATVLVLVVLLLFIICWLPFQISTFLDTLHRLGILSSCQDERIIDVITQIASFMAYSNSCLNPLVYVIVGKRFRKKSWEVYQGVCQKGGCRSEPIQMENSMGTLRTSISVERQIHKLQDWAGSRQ
Outline: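 Membranes were prepared from stably transfected CHO cells expressing the human B2 receptor. Cells were scraped into 20 mM TES pH 6.8 with 1 mM 1,10-phenanthroline, 140 µg/mL bacitracin and 0.1% BSA, and membranes were spun at 40000g for 15 min. Bound label was filtered on PEI-soaked GF/B filters, washed with ice-cold buffer and counted.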

[4] = target: T2, B1 bradykinin receptor (Homo sapiens, UniProt P46663); experiment: Ability to bind to human cloned B1 receptor in competition binding experiments with [3H][des-Arg10,Leu9]-Kallidin.
T2 sequence (P46663 whole entry): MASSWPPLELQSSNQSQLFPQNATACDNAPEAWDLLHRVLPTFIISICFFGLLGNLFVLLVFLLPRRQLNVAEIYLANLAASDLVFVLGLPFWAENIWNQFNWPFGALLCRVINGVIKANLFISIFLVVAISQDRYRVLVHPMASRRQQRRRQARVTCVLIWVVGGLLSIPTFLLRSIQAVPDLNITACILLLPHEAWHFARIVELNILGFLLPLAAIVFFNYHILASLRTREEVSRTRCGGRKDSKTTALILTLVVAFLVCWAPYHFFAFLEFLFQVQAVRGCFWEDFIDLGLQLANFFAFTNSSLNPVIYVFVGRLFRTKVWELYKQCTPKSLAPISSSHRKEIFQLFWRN
Outline: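 Membranes from stably transfected human embryonic kidney 293 cells expressing the human B1 receptor were used. Cells were scraped into 25 mM TES pH 7.4 with 1 mM 1,10-phenanthroline, 140 µg/mL bacitracin and 0.1% BSA, and membranes were spun at 40000g for 15 min. Incubation was with 1 nM [3H][des-Arg10,Leu9]-kallidin for 60 min. Nonspecific binding was taken with 10 µM [des-Arg10,Leu9]-kallidin. Bound label was collected by filtration on PEI-soaked GF/B filters and counted by scintillation.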

Molecule	Kb [1] [µM]	Kb [2] [nM]	Ki [3] [nM]	pD2 [1]	Ki [4] [nM]	pKp [1]
CC(C)C[C@H](NC(=O)[C@@H]1CCCN1C(=O)[C@H](CO)NC(=O)[C@H](Cc1ccccc1)NC(=O)CNC(=O)[C@@H]1CCCN1C(=O)[C@@H]1CCCN1C(=O)[C@@H](N)CCCN=C(N)N)C(=O)O	> 10	398	> 1000	–	–	–
H-RPPGFSPFR-OH [BRADYKININ]	–	–	–	7.9	–	–
CC(C)C[C@H](NC(=O)[C@@H]1CCCN1C(=O)[C@H](CO)NC(=O)[C@H](Cc1ccccc1)NC(=O)CNC(=O)[C@@H]1CCCN1C(=O)[C@@H]1CCCN1C(=O)[C@H](CCCN=C(N)N)NC(=O)[C@@H](N)CCCCN)C(=O)O	> 10	12.6	> 1000	–	–	–
NCCCC[C@H](N)C(=O)N[C@@H](CCCN=C(N)N)C(=O)N1CCC[C@H]1C(=O)N1C[C@H](O)C[C@H]1C(=O)NCC(=O)N[C@H](C(=O)N[C@@H](CO)C(=O)N[C@@H]1CSc2ccccc2N(CC(=O)O)C1=O)C1Cc2ccccc2C1 (H-KRP[Hyp]G[Igl]S-X2)	> 10	10	9.2	–	0.023	–
NC(N)=NCCC[C@@H](N)C(=O)N[C@@H](CCCN=C(N)N)C(=O)N1CCC[C@H]1C(=O)N1C[C@H](O)C[C@H]1C(=O)NCC(=O)N[C@@H](Cc1cccs1)C(=O)N[C@@H](CO)C(=O)N1Cc2ccccc2C[C@@H]1C(=O)N1[C@H](C(=O)O)C[C@@H]2CCCC[C@@H]21	> 10	31.6	–	–	24	–
NC(N)=NCCC[C@@H](N)C(=O)N[C@@H](CCCN=C(N)N)C(=O)N1CCC[C@H]1C(=O)N1C[C@H](O)C[C@H]1C(=O)NCC(=O)N[C@@H](Cc1cccs1)C(=O)N[C@@H](CO)C(=O)N1Cc2ccccc2C[C@@H]1C(=O)N1[C@H](C(=O)N[C@@H](CCCN=C(N)N)C(=O)O)C[C@@H]2CCCC[C@@H]21	–	> 10000	–	–	> 1000	–
N=C(N)NCCC[C@@H](N)C(=O)N[C@@H](CCCNC(=N)N)C(=O)N1CCC[C@H]1C(=O)N1CC(O)C[C@H]1C(=O)NCC(=O)N[C@@H](Cc1cccs1)C(=O)N[C@@H](CO)C(=O)N[C@@H]1CSc2ccccc2N(CC(=O)O)C1=O (some centres undefined)	–	–	4.4	–	83	–
NCCCC[C@H](NC(=O)[C@@H](N)CCCCN)C(=O)N[C@@H](CCCN=C(N)N)C(=O)N1CCC[C@H]1C(=O)N1CC(O)C[C@H]1C(=O)NCC(=O)N[C@H](C(=O)N[C@@H](CO)C(=O)N[C@@H]1CSc2ccccc2N(CC(=O)O)C1=O)C1Cc2ccccc2C1 (some centres undefined) (H-KKRP[X1]G[Igl]S-X2)	3.16	3.16	62	–	0.035	–
NC(N)=NCCC[C@@H](N)C(=O)N[C@@H](CCCN=C(N)N)C(=O)N1CCC[C@H]1C(=O)N1CC(O)C[C@H]1C(=O)NCC(=O)N[C@H](C(=O)N[C@@H](CO)C(=O)N[C@@H]1CSc2ccccc2N(CC(=O)O)C1=O)C1Cc2ccccc2C1 (some centres undefined)	> 10	–	325	–	5.6	–
NCCCC[C@H](N)C(=O)N[C@@H](CCCN=C(N)N)C(=O)N1CCC[C@H]1C(=O)N1CC(O)C[C@H]1C(=O)NCC(=O)N[C@@H](Cc1cccs1)C(=O)N[C@@H](CO)C(=O)N[C@@H]1CSc2ccccc2N(CC(=O)O)C1=O (some centres undefined) (H-KRP[X1]G[2Thi]S-X2) [listing 1 of 2 here]	–	39.8	0.4	–	0.22	–
NCCCC[C@H](N)C(=O)N[C@@H](CCCN=C(N)N)C(=O)N1CCC[C@H]1C(=O)N1CC(O)C[C@H]1C(=O)NCC(=O)N[C@@H](Cc1cccs1)C(=O)N[C@@H](CO)C(=O)N[C@@H]1CSc2ccccc2N(CC(=O)O)C1=O (some centres undefined) (H-KRP[X1]G[2Thi]S-X2) [listing 2 of 2 here]	–	–	–	–	–	4.8
